Activity calls are given as the source filed them. The rule behind the calls is not given here.
System: Rattus norvegicus
Experiment: Awakening activity in rat assessed as decrease of theta rhythm at 10 mg/kg, po after 3 to 4 hrs
Assay type: functional, organism-based
Design: dose 10 mg/kg

Structure (SMILES) | Activity
C[C@@H]1CCCN1CCc1cc2cc(-c3ccc(C#N)cc3)ccc2o1 | Active

System: Rattus norvegicus
Experiment: Awakening activity in rat assessed as increased wakefulness at 10 mg/kg, po
Assay type: functional, organism-based
Design: dose 10 mg/kg

Structure (SMILES) | Activity
S=C(NC1CCCCC1)N1CCC(c2cnc[nH]2)CC1 | Active

System: Rattus norvegicus
Experiment: Awakening activity in rat assessed as increased wakefulness at 10 mg/kg, ip after 3 hrs
Assay type: functional, organism-based
Design: dose 10 mg/kg
Summary of the method: (§1)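 Rats given compound orally at 3 or 10 mg/kg, or reference drugs i.p. or p.o. at 10 mg/kg. EEG recorded during the light phase and scored as wakefulness, slow wave sleep and REM sleep. Time-course analysis of the effects.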

Structure (SMILES) | Activity
O=C(c1ccc(OCCCc2c[nH]cn2)cc1)C1CC1 | Active

System: Rattus norvegicus
Experiment: Awakening activity in rat assessed as decrease in slow wave and REM sleep at 10 mg/kg, po
Assay type: functional, organism-based
Design: dose 10 mg/kg

Structure (SMILES) | Activity
S=C(NC1CCCCC1)N1CCC(c2cnc[nH]2)CC1 | Active

Molecular target: Histamine receptor H3 (Macaca mulatta, UniProt Q865E1)
Experiment: Displacement of [3H]N-alpha-methylhistamine from rhesus monkey histamine H3 receptor expressed in CHO cells
Assay type: cell-based
Summary of the method: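 Membranes from CHO cells stably expressing rhesus monkey H3 receptor. Competition binding against [3H]N-α-methylhistamine; Ki values are means of three or more determinations.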

Chain of Histamine receptor H3 (Q865E1 whole entry): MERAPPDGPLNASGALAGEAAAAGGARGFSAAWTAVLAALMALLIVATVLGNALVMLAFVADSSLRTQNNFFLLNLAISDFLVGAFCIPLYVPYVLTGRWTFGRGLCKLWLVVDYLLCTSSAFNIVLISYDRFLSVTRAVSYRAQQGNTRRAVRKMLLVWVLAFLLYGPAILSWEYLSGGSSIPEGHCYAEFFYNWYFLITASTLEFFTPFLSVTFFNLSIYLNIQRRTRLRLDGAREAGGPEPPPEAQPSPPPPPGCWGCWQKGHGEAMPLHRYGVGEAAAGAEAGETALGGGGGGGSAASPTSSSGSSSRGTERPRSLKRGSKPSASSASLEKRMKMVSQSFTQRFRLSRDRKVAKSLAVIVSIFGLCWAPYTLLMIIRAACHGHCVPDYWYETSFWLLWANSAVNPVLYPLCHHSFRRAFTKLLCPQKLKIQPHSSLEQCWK

Structure (SMILES) | Ki
Cc1cc(N2CC[C@H](N3CCC[C@@H]3C)C2)ccc1NC(=O)CC1CCCC1 | 0.85 nM
CC(=O)N1CCCC1C(=O)Nc1ccc(N2CCC(N3CCCC3C)C2)cc1 (mixture of isomers) | 14.1 nM
Cc1cc(N2CC[C@H](N3CCC[C@@H]3C)C2)ccc1NC(=O)C1C(C)(C)C1(C)C | 0.55 nM
CC1CCCN1C1CCN(c2ccc(NC(=O)C3CC4CCC3C4)cc2)C1 (configuration not stated) | 15.7 nM
Cc1cc(NC(=O)C2CC3CCC2C3)ccc1N1CCC(N2CCCC2C)C1 (mixture of isomers) | 130 nM
Cc1cc(N2CCC(N3CCCC3C)C2)ccc1NC(=O)C1CCCO1 (mixture of isomers) | 7.34 nM
Cc1cc(N2CCC(N3CCCC3C)C2)ccc1NC(=O)C1CCCCC1 (mixture of isomers) | 9 nM
Cc1cc(N2CC[C@H](N3CCC[C@@H]3C)C2)ccc1NC(=O)C1CCCCC1 | 0.39 nM
Cc1cc(NC(=O)C2CCCO2)ccc1N1CCC(N2CCCC2C)C1 (mixture of isomers) | 17 nM
CC1CCCN1C1CCN(c2ccc(NC(=O)C3CCCO3)cc2)C1 (mixture of isomers) | 8.7 nM
Cc1cc(N2CC[C@H](N3CCC[C@@H]3C)C2)ccc1NC(=O)C1CC2CCC1C2 (some centres not stated) | 0.55 nM
Cc1cc(N2CC[C@@H](N3CCC[C@@H]3C)C2)ccc1NC(=O)C1CCOCC1 (racemic) | 3.9 nM
Cc1cc(N2CCC(N3CCCC3C)C2)ccc1NC(=O)C1CC2CCC1C2 (mixture of isomers) | 19.9 nM
CC(=O)N1CCCC1C(=O)Nc1ccc(N2CCC(N3CCCC3C)C2)c(C)c1 (mixture of isomers) | 44.9 nM
CC(=O)N1CCCC1C(=O)Nc1ccc(N2CCC(N3CCCC3C)C2)cc1C (mixture of isomers) | 57.7 nM
Cc1cc(N2CC[C@H](N3CCC[C@@H]3C)C2)ccc1NC(=O)C1CCCO1 (some centres not stated) | 7.33 nM

System: Rattus norvegicus
Experiment: Awakening activity in rat assessed as increased wakefulness at 10 mg/kg, po after 3 to 4 hrs
Assay type: functional, organism-based
Design: dose 10 mg/kg
Summary of the method: as §1

Structure (SMILES) | Activity
C[C@@H]1CCCN1CCc1cc2cc(-c3ccc(C#N)cc3)ccc2o1 | Active

System: Rattus norvegicus
Experiment: Awakening activity in rat assessed as increased wakefulness at 10 mg/kg, po after 1 hr
Assay type: functional, organism-based
Design: dose 10 mg/kg
Summary of the method: as §1

Structure (SMILES) | Activity
CNC(=O)c1ccc(Oc2ccc3c(c2)CCN(C2CCC2)CC3)nc1 | Active

— ChEMBL document CHEMBL2440017, “Discovery of a potent, selective, and orally bioavailable histamine H3 receptor antagonist SAR110068 for the treatment of sleep-wake disorders” (Bioorg Med Chem Lett, 2013)
